Results taken from ChEMBL document CHEMBL1149253, “Effects of indole fatty alcohols on the differentiation of neural stem cell derived neurospheres” (J Med Chem, 2004).
The source made the active and inactive calls. The rule behind the calls is not given here.

Key:
[1] = Hydroxyl radical scavenging activity after 2 hrs by ABTS competition assay; type: functional
Outline: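 In the ABTS competition assay, hydroxyl radicals oxidize ABTS to ABTS•+, read by absorbance at 405 nm. IC50 is the concentration giving 50% decrease in ABTS•+ formed. Values are means of triplicate determinations.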

[2] = Differentiation activity of neural stem cell derived neurosphere into neurons at 10 nM after 3 days relative to control; type: functional, Homo sapiens
Outline: (§1)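 Dissociated neurospheres proliferated for 3 days, then 50–100 spheres were plated on polyornithine coverslips to differentiate, with EGF reduced to 2 ng/mL. Compound (ethanol stock, 0.1% ethanol final; ethanol-only control) was added at plating, or daily at 10 nM in proliferation, differentiation or both phases. Spheres were fixed in 4% PFA and immunostained for MAP2/TUJ1 (neurons) and GFAP (astrocytes). Confocal counts were expressed as % of TO-PRO-3-stained cells; >10 spheres per condition, 3–4 independent experiments.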

Homo sapiens [3] = species on record: Homo sapiens; test: Effect on neural stem cell derived neurospheres assessed as differentiation into astrocytes at 10 nM after 3 days; type: functional; outline: as §1
Homo sapiens [4] = species on record: Homo sapiens; test: Mitotic effect on neuronal precursors in neural stem cell derived neurospheres assessed by BrdU incorporation; type: functional
[5] = Decrease in Notch1 mRNA expression in neural stem cell derived neurospheres during differentiation phase at 10 nM by semi-quantitative RT-PCR; type: functional; set-up: scale not given: the % may be the effect or the level left; details: Homo sapiens
Outline: (§2)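 Neurospheres were treated with or without compound at 10 nM during the differentiation phase. Total RNA was then isolated. cDNA was made from 3 μg RNA with M-MLV reverse transcriptase and random hexamers at 37 °C for 1 h. One-tenth of the cDNA was amplified by Taq PCR with gene-specific Notch primers, using GAPDH as internal control (94/55/72 °C, 30 s each). Products were resolved on a 1% agarose gel with ethidium bromide.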

[6] = Decrease in Notch2 mRNA expression in neural stem cell derived neurospheres during differentiation phase at 10 nM by semi-quantitative RT-PCR; type: functional; set-up: scale not given: the % may be the effect or the level left; details: Homo sapiens; outline: as §2
[7] = Decrease in Notch3 mRNA expression in neural stem cell derived neurospheres during differentiation phase at 10 nM by semi-quantitative RT-PCR; type: functional; set-up: scale not given: the % may be the effect or the level left; details: Homo sapiens; outline: as §2
[8] = Decrease in Notch4 mRNA expression in neural stem cell derived neurospheres during differentiation phase at 10 nM by semi-quantitative RT-PCR; type: functional; set-up: scale not given: the % may be the effect or the level left; details: Homo sapiens; outline: as §2
[9] = Effect on neural stem cell derived neurospheres during proliferation phase assessed as increase in number of MAP2 positive cells at 10 nM after 3 days; type: functional, Homo sapiens; outline: as §1
[10] = Effect on neural stem cell derived neurospheres during differentiation phase assessed as increase in number of MAP2 positive cells at 10 nM after 3 days; type: functional, Homo sapiens; outline: as §1
[11] = Effect on neural stem cell derived neurospheres during proliferation and differentiation phase assessed as increase in number of MAP2 positive cells at 10 nM; type: functional, Homo sapiens; outline: as §1

SMILES | IC50 [1] [µM] | Activity [2] [%] | also measured
COc1ccc2c(CCCCCCCCCCCCCCCCO)c[nH]c2c1 | 34 | 135 | –
COc1ccc2c(CCCCCCCCCCO)c[nH]c2c1 | – | 110 | –
OCCCCCCCCCCCCCCc1c[nH]c2ccccc12 | – | 118 | –
COc1ccc2[nH]cc(CCCCCCCCCCCCCCCCO)c2c1 | 34 | 168 | –
Cc1c(C)c2c(c(C)c1O)CCC(C)(C(=O)O)O2 (centres undefined) [TROLOX] | 600 | – | –
COc1ccc2[nH]cc(CCCCCCCCCCCCCCCCO)c2c1OC | 17 | 118 | –
COc1ccc2c(CCCCCCCCCCCCCCCCCCO)c[nH]c2c1 | – | 156 | –
COc1cccc2[nH]cc(CCCCCCCCCCCCCCO)c12 | – | 118 | –
COc1ccc2c(CCCCCCCCCCCCCCO)c[nH]c2c1 | – | 82 | –
CCCCCCCCCCCCCCCc1c[nH]c2ccc(OC)cc12 | 207 | – | –
OCCCCCCCCCCCCCCCCc1c[nH]c2ccccc12 | – | 144 | –
COc1ccc2[nH]cc(CCCCCCCCCCCCCCCCCCO)c2c1OC | – | 106 | –
COc1cccc2[nH]cc(CCCCCCCCCCCCCCCCCCO)c12 | – | 110 | –
OCCCCCCCCCCCCc1c[nH]c2ccccc12 | – | 124 | –
OCCCCCCCCCCCCCCCCCCc1c[nH]c2ccccc12 | – | 113 | –
CC1=C(CCCCCCCCCCCCCCCO)C(C)(C)CCC1=O | – | – | Activity [1]: inactive
COc1ccc2c(CCCCCCCCCCCCO)c[nH]c2c1 | – | 67 | –
COc1cc2[nH]cc(CCCCCCCCCCCCCCCCCCO)c2cc1OC | – | 116 | –
COc1cccc2[nH]cc(CCCCCCCCCCO)c12 | – | 95 | –
COc1ccc2[nH]cc(CCCCCCCCCCCCO)c2c1 | – | 108 | –
COc1ccc2[nH]cc(CCCCCCCCCCCCCCO)c2c1 | – | 143 | –
COc1ccc2[nH]cc(CCCCCCCCCCCCCCCCCCO)c2c1 | – | 169 | Activity (Homo sapiens [3]): inactive; Activity (Homo sapiens [4]): inactive; Activity [5]: > 70%; Activity [6]: > 70%; Activity [7]: > 70%; Activity [8]: 19%; Activity [9]: <=90%; Activity [10]: <=90%; Activity [11]: <=90%
COc1cc2[nH]cc(CCCCCCCCCCCCCCCCO)c2cc1OC | 34 | 113 | –
COc1ccc2[nH]cc(CCCCCCCCCCO)c2c1 | – | 109 | –
COc1cccc2c(CCCCCCCCCCCCCCCCO)c[nH]c12 | 26 | – | –
COc1cccc2[nH]cc(CCCCCCCCCCCCO)c12 | – | 98 | –
OCCCCCCCCCCc1c[nH]c2ccccc12 | – | 115 | –
COc1cccc2[nH]cc(CCCCCCCCCCCCCCCCO)c12 | 23 | 133 | –
COc1ccc2[nH]cc(CCNC(C)=O)c2c1 [MELATONIN] | 211 | 119 | –
